The values that follow come from ChEMBL document CHEMBL5344428, “Discovery, Crystallographic Studies, and Mechanistic Investigations of Novel Phenylalanine Derivatives Bearing a Quinazolin-4-one Scaffold as Potent HIV Capsid Modulators” (J Med Chem, 2023).

For series [1], the system named is Human immunodeficiency virus 2. Description: Antiviral activity against HIV-2 ROD infected in human MT4 cells assessed as protection against virus induced cytopathic effect. It counts as functional, organism-based. The note with it: Human immunodeficiency virus 2, ROD. The method in brief:
(§1)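 MT-4 cells were infected with HIV-1 IIIB or HIV-2 ROD, and cell viability was read by MTT. […] Each value was run in at least triplicate and averaged from at least three independent experiments.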
Background: Damage to the host cells serves as the signal in cytopathic effect assays.

Series [2] in a line: Cytotoxicity against human MT4 cells assessed as reduction in cell viability. The format is toxicity, cell-based. The method in brief: (§2)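 Uninfected MT-4 cells were exposed to compound, and viability was read by the MTT method. […] Each value was run in at least triplicate and averaged from at least three independent experiments.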
Series [3] in a line: Selectivity ratio of EC50 for antiviral activity against HIV1 IIIB infected in human MT4 cells to EC50 for antiviral activity against HIV2 ROD infected in human MT4 cells. The format is toxicity, cell-based. The method in brief: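 Ratio is EC50 against HIV-1 IIIB divided by EC50 against HIV-2 ROD. Both EC50 values come from MTT-read protection of infected MT-4 cells.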
A short description of series [4]: Selectivity index, ratio of CC50 for cytotoxicity against human MT4 cells to EC50 for antiviral activity against HIV1 IIIB infected in human MT4 cells. The format is toxicity, cell-based. As to conditions: read-out: Ratio CC50/EC50. The method in brief: (§3)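 SI is CC50 divided by EC50. CC50 comes from MTT viability of uninfected MT-4 cells. EC50 comes from MTT-read protection of MT-4 cells infected with HIV-1 IIIB or HIV-2 ROD. Each value was run in at least triplicate.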

Series [5] in a line: Selectivity index, ratio of CC50 for cytotoxicity against human MT4 cells to EC50 for antiviral activity against HIV2 ROD infected in human MT4 cells. The format is toxicity, cell-based. As to conditions: read-out: Ratio CC50/EC50. The method in brief: as §3
In series [6] the test system is Human immunodeficiency virus 1. The series can be described thus: Antiviral activity against HIV-1 IIIB infected in human MT4 cells assessed as protection against virus induced cytopathic effect. It counts as functional, organism-based. The note with it: Human immunodeficiency virus 1, IIIB. The method in brief:
as §1

Series [7] can be described thus: Cytotoxicity against human MT4 cells assessed as reduction in cell viability incubated for 5 days by MTT assay. The format is toxicity, cell-based. The note with it: MT4 cells, time 5 day. The method in brief:
as §2
On the technique in general: Tetrazolium dyes change colour on reduction, which living cells bring about.

Series [8] relates to Human immunodeficiency virus 1. The series can be described thus: Antiviral activity against HIV1 IIIB infected in human MT4 cells assessed as reduction in virus induced cytopathic effect measured after 5 days by MTT assay. The format is functional, organism-based. The note with it: Human immunodeficiency virus 1, IIIB, MT4, 120 h. The method in brief: as §1
The test system of series [9] is Human immunodeficiency virus 2. Description: Antiviral activity against HIV2 ROD infected in human MT4 cells assessed as reduction in virus induced cytopathic effect measured after 5 days by MTT assay. The format is functional, organism-based. As to conditions: Human immunodeficiency virus 2, ROD, MT4, 120 h. The method in brief: as §1

Molecules are shown by their SMILES.

What is called EC50 is the concentration needed to bring the measured effect to its halfway point. As a reminder, the CC50 is the concentration that lowers cell viability or growth by half. As for `COc1ccc(N(C)C(=O)[C@H](Cc2cc(F)cc(F)c2)NC(=O)CN2CCN(S(=O)(=O)c3ccccc3[N+](=O)[O-])CC2)cc1`, the concentration giving a half-maximal response (EC50) in series [1] was 1.19 µM; in series [6], 2.84 µM. The cytotoxic concentration (CC50) in series [2] was found to be 94.9 µM. Besides, the “Ratio EC50” value in [3] is given as 2.39. Besides, the selectivity ratio in series [4] turned out to be 33.4; in series [5], 79.7.

Consider `COc1ccc(N(C)C(=O)[C@H](Cc2cc(F)cc(F)c2)NC(=O)CN2CCN(S(=O)(=O)c3ccc(Br)cc3)CC2)cc1`, for which the values for the concentration giving a half-maximal response (EC50) in series [1] and in [6] were 0.35 µM and 0.86 µM, respectively. Also, the CC50 in [2] was determined as 13.2 µM. Moreover, in series [3], the “Ratio EC50” value is listed as 2.46. For the same compound, the figures for the selectivity ratio in series [4] and in series [5] were 15.4 and 37.8, respectively.

For `COc1ccc(N(C)C(=O)[C@H](Cc2cc(F)cc(F)c2)NC(=O)CN2CCN(S(=O)(=O)c3ccc(F)cc3)CC2)cc1`, the concentration for a half-maximal effect (EC50) in series [1] amounted to 0.36 µM; in series [6], 0.79 µM. Moreover, in [2], the CC50 is 19.2 µM. Also, the “Ratio EC50” value in [3] was determined as 2.19. Also, the selectivity ratio in series [4] came to 24.3; in [5], 53.3.

For `COc1ccc(N(C)C(=O)[C@H](Cc2cc(F)cc(F)c2)NC(=O)CN2CCN(S(=O)(=O)c3ccc(NC(C)=O)cc3)CC2)cc1`, the values for the EC50 in series [1] and in series [6] were 0.03 µM and 0.21 µM, respectively. The cytotoxic concentration (CC50) in series [2] worked out at 91.6 µM. Moreover, in [3], the “Ratio EC50” value is 7. Besides, the selectivity ratio in series [4] amounted to 436; in series [5], 3050.

As to `COc1ccc(N(C)C(=O)[C@H](Cc2cc(F)cc(F)c2)NC(=O)CN2CCN(S(=O)(=O)c3cccc([N+](=O)[O-])c3)CC2)cc1`, the EC50 in series [1] is 0.17 µM; in series [6] it was 1.49 µM. For the same compound, the CC50 in series [2] was 83.9 µM. Besides, in [3], the “Ratio EC50” value came out at 8.76. The selectivity ratio was found to be 56.3 in series [4] and 493 in [5].

Take `COc1ccc(N(C)C(=O)[C@H](Cc2cc(F)cc(F)c2)NC(=O)CN2CCN(S(=O)(=O)c3ccccc3N)CC2)cc1`: the half-maximal effective concentration (EC50) in series [1] was determined as 0.14 µM; in series [6], 0.52 µM. The CC50 in series [2] is 63.6 µM. Further, the “Ratio EC50” value in [3] was determined as 3.71. Further, the values for the selectivity ratio in [4] and in series [5] were 122 and 454, respectively.

As for `COc1ccc(N(C)C(=O)[C@H](Cc2cc(F)cc(F)c2)NC(=O)CN2CCN(S(=O)(=O)c3ccc(N)cc3)CC2)cc1`, the EC50 is 0.05 µM in series [1] and 0.12 µM in series [6]. Besides, the 50% cytotoxic concentration (CC50) in series [2] was 117 µM. Besides, the “Ratio EC50” value in [3] is 2.4. The values for the selectivity ratio in series [4] and in series [5] were 977 and 2340, respectively.

Consider `COc1ccc(N(C)C(=O)[C@H](Cc2cc(F)cc(F)c2)NC(=O)CN2CCN(S(=O)(=O)c3ccccc3)CC2)cc1`, for which the EC50 in series [1] was found to be 0.1 µM; in series [6] it was 0.2 µM. The half-maximal cytotoxic concentration (CC50) in series [2] was 114 µM. The “Ratio EC50” value in [3] was 2. Besides, the selectivity ratio worked out at 570 in [4] and 1140 in series [5].

For the compound `COc1ccc(N(C)C(=O)[C@H](Cc2cc(F)cc(F)c2)NC(=O)CN2CCN(S(=O)(=O)c3ccc([N+](=O)[O-])cc3)CC2)cc1`, the 50% effective concentration (EC50) is 0.48 µM in [1] and 1.01 µM in [6]. The half-maximal cytotoxic concentration (CC50) in series [2] amounted to 14.8 µM. In addition, the “Ratio EC50” value in series [3] turned out to be 2.1. Also, the selectivity ratio in series [4] was 14.7; in [5], 30.9.

For `COc1ccc(-n2c(SCc3cncs3)nnc2[C@H](Cc2ccccc2)NC(=O)Cc2c(C)[nH]c3ccccc23)cc1`, in series [3], the “Ratio EC50” value was found to be 0.23. The CC50 at 120 h in [7] was 33.9 µM. Moreover, the results for the selectivity ratio in series [4] and in series [5] were 38 and 9, respectively. In addition, the EC50 in series [8] amounted to 0.9 µM; in series [9], 3.98 µM.

Take `COc1ccc(-n2c(S)nnc2[C@H](Cc2ccccc2)NC(=O)Cc2c(C)[nH]c3ccccc23)cc1`: in series [3], the “Ratio EC50” value is on record as 0.47. Also, in series [7], the CC50 at 120 h was 133 µM. Moreover, the values for the selectivity ratio in [4] and in series [5] were 27 and 13, respectively. The concentration for a half-maximal effect (EC50) was found to be 4.94 µM in [8] and 10.6 µM in [9].

In the case of `COc1ccc(N(C)C(=O)[C@H](Cc2cc(F)cc(F)c2)NC(=O)CN(Cc2ccc(C#N)cc2)C(=O)Cc2c[nH]c3ccc(Br)cc23)cc1`, the “Ratio EC50” value in series [3] came to 0.36. The CC50 at 120 h in [7] is 87.6 µM. The selectivity ratio came to 16 in [4] and 6 in series [5]. Moreover, the EC50 in [8] came to 5.61 µM; in [9] it was 15.7 µM.

Turning to `COc1ccc(N(C)C(=O)[C@H](Cc2cc(F)cc(F)c2)NC(=O)CN(Cc2ccccc2)C(=O)Cc2c(C)[nH]c3ccccc23)cc1`, the “Ratio EC50” value in [3] is reported as 0.42. For the same compound, the CC50 at 120 h in [7] amounted to 28.6 µM. Also, the selectivity ratio in series [4] came to 10; in series [5], 4. The figures for the EC50 in series [8] and in [9] were 2.77 µM and 6.52 µM, respectively.

For the compound `COc1ccc(N(C)C(=O)[C@H](Cc2ccccc2)NC(=O)CN2CCN(C(=O)Cc3c(C)[nH]c4ccccc34)CC2=O)cc1`, the “Ratio EC50” value in [3] is on record as 1.84. Further, the CC50 at 120 h in series [7] turned out to be 108 µM. Moreover, the selectivity ratio was found to be 7.73 in series [4] and 13.9 in [5]. The EC50 was found to be 14.3 µM in [8] and 7.74 µM in [9].

Consider `COC(=O)CCSc1nnc([C@H](Cc2ccccc2)NC(=O)Cc2c(C)[nH]c3ccccc23)n1-c1ccc(OC)cc1`, for which the “Ratio EC50” value in [3] was 0.59. Also, the CC50 at 120 h in series [7] is more than 214 µM. Moreover, the selectivity ratio is more than 19 in series [4] and more than 11 in series [5]. The values for the 50% effective concentration (EC50) in series [8] and in series [9] were 11.4 µM and 19.2 µM, respectively.

On to `COC(=O)c1ccc(C(=O)Nc2ccn(CC(=O)N[C@@H](Cc3ccccc3)C(=O)N(C)c3ccc(OC)cc3)c(=O)c2)cc1`, for which the “Ratio EC50” value in [3] is reported as 1.25. Besides, the CC50 at 120 h in series [7] was determined as 96.2 µM. Further, the selectivity ratio in series [4] amounted to 5.04; in [5], 6.31. Besides, the concentration for a half-maximal effect (EC50) in series [8] was determined as 19.1 µM; in series [9], 15.2 µM.

As for `COc1ccc(N(C)C(=O)[C@H](Cc2ccccc2)NC(=O)CN2CCN(C(=O)Cc3c[nH]c4ccc(F)cc34)CC2=O)cc1`, the “Ratio EC50” value in [3] is 4.83. Besides, the 50% cytotoxic concentration (CC50) at 120 h in series [7] was 90.1 µM. Further, the selectivity ratio in series [4] is 4.13; in [5], 19.9. Besides, the results for the EC50 in [8] and in [9] were 21.8 µM and 4.52 µM, respectively.

For `COc1ccc(-n2c([C@H](Cc3cc(F)cc(F)c3)NC(=O)CN3CCN(S(=O)(=O)c4ccc([N+](=O)[O-])cc4)CC3)nc3cc(Cl)ccc3c2=O)cc1`, the “Ratio EC50” value in series [3] is recorded as 1.48. Also, the cytotoxic concentration (CC50) at 120 h in [7] is more than 163 µM. The values for the selectivity ratio in series [4] and in [5] were more than 278 and more than 403, respectively. Moreover, the half-maximal effective concentration (EC50) in [8] amounted to 0.59 µM; in [9], 0.4 µM.

Take `COc1ccc(N(C)C(=O)[C@H](Cc2cc(F)cc(F)c2)NC(=O)Cn2ccc(N)cc2=O)cc1`: the “Ratio EC50” value in [3] was found to be 0.34. The 50% cytotoxic concentration (CC50) at 120 h in series [7] is more than 266 µM. For the same compound, the selectivity ratio in series [4] was more than 49.6; in [5], more than 17.1. In addition, the EC50 was found to be 5.36 µM in series [8] and 15.6 µM in series [9].

Turning to `COc1ccc(-n2c(SCCS(C)(=O)=O)nnc2[C@H](Cc2ccccc2)NC(=O)Cc2c(C)[nH]c3ccccc23)cc1`, in [3], the “Ratio EC50” value is on record as 0.24. For the same compound, the CC50 at 120 h in series [7] was 162 µM. Also, the figures for the selectivity ratio in [4] and in series [5] were 42 and 10, respectively. For the same compound, the values for the EC50 in [8] and in series [9] were 3.87 µM and 16 µM, respectively.
